In ChEMBL document CHEMBL4359827 (ACS Med Chem Lett, 2019):
Each block holds one compound with its values, some of them ahead of it.

Columns and labels:
[1] = target: T1, Indoleamine 2,3-dioxygenase 1 (Homo sapiens, UniProt P14902); assay: Inhibition of IDO in human HeLa cells using tryptophan as substrate measured after 48 hrs in presence of INF gamma microplate reader analysis; assay type: cell-based
[2] = target: Tryptophan 2,3-dioxygenase (Homo sapiens, UniProt P48775); assay: Inhibition of human TDO expressed in Escherichia coli Rosetta measured after 1 hr microplate reader analysis
[3] = target: T1, Indoleamine 2,3-dioxygenase 1; assay: Inhibition of human IDO1 expressed in Escherichia coli Rosetta measured after 1 hr by microplate reader analysis
[4] = Protein binding in human plasma measured after 4 hrs by rapid equilibrium dialysis; assay type: ADME, cell-free; details: read-out: PPB (converted)
[5] = Cmax in Beagle dog at 2 mg/kg via oral gavage measured upto 24 hrs; assay type: ADME, organism-based, Canis lupus familiaris; set-up: dose 2 mg/kg, route oral; details: in vivo
[6] = Cmax in Sprague-Dawley rat at 10 mg/kg via oral gavage measured upto 24 hrs; assay type: ADME, organism-based; set-up: dose 10 mg/kg, route oral; details: in vivo
[7] = tested on: MC-38; assay: Antitumour activity against MC38 cells xenografted in humanized PD1 transgenic mouse assessed as tumour growth inhibition at 20 mg/kg, po bid for 14 days by digital caliper method relative to control; assay type: functional; details: MC-38, po, 336 h, read-out: TGI
Procedure, shortened: (§1)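 MC38 tumors implanted in hPD1 transgenic mice. Compound given orally at 20 or 50 mg/kg, bid × 14. Tumor growth inhibition (TGI) was calculated against control. Body weight was monitored.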

[8] = tested on: MC-38; assay: Antitumour activity against MC38 cells xenografted in humanized PD1 transgenic mouse assessed as tumour growth inhibition at 50 mg/kg, po bid for 14 days by digital caliper method relative to control; assay type: functional; details: MC-38, po, 336 h, read-out: TGI; procedure, shortened: as §1
[9] = AUC in Beagle dog at 2 mg/kg via oral gavage measured upto 24 hrs; assay type: ADME, organism-based, Canis lupus familiaris; set-up: time < 24 hr, dose 2 mg/kg, route oral; details: in vivo
[10] = Protein binding in dog plasma measured after 2 to 6 hrs by rapid equilibrium dialysis; assay type: ADME, cell-free, Canis lupus familiaris; details: read-out: PPB (converted)
[11] = Oral bioavailability in Sprague-Dawley rat at 10 mg/kg measured upto 24 hrs; assay type: ADME, organism-based; details: in vivo
[12] = Half-life in Beagle dog at 2 mg/kg via oral gavage measured upto 24 hrs; assay type: ADME, organism-based, Canis lupus familiaris; details: in vivo
[13] = AUC in C57BL/6 mouse at 10 mg/kg via oral gavage measured upto 24 hrs; assay type: ADME, organism-based; set-up: time < 24 hr, dose 10 mg/kg, route oral; details: in vivo
[14] = Cmax in C57BL/6 mouse at 10 mg/kg via oral gavage measured upto 24 hrs; assay type: ADME, organism-based; set-up: dose 10 mg/kg, route oral; details: in vivo
[15] = Protein binding in mouse plasma measured after 2 to 6 hrs by rapid equilibrium dialysis; assay type: ADME, cell-free; details: read-out: PPB (converted)
[16] = Half-life in Sprague-Dawley rat at 10 mg/kg via oral gavage measured upto 24 hrs; assay type: ADME, organism-based; details: in vivo
[17] = tested on: MC-38; assay: Synergistic antitumour activity against MC38 cells xenografted in humanized PD1 transgenic mouse assessed as tumour growth inhibition at 20 to 50 mg/kg, po bid for 14 days pretreated with SHR-1210 at 5 mg/kg, ip qod for 8 days by digital caliper method relative to control
[18] = Oral bioavailability in Beagle dog at 2 mg/kg measured upto 24 hrs; assay type: ADME, organism-based, Canis lupus familiaris; details: in vivo
[19] = Half-life in C57BL/6 mouse at 10 mg/kg via oral gavage measured upto 24 hrs; assay type: ADME, organism-based; details: in vivo
[20] = Oral bioavailability in C57BL/6 mouse at 10 mg/kg measured upto 24 hrs; assay type: ADME, organism-based; details: in vivo
[21] = Half-life in rat liver microsomes; assay type: ADME, Microsome
[22] = AUC in Sprague-Dawley rat at 10 mg/kg via oral gavage measured upto 24 hrs; assay type: ADME, organism-based; set-up: time < 24 hr, dose 10 mg/kg, route oral; details: in vivo
[23] = tested on: Mus musculus; assay: Reduction in plasma kynurenine levels in C57BL/6 mouse at 100 mg/kg, s.d ig measured after 2 hrs relative to control; assay type: ADME, organism-based; set-up: scale not given: the % may be the effect or the level left; details: in vivo, po
[24] = Half-life in human liver microsomes; assay type: ADME, Microsome

Tryptophan 2,3-dioxygenase, sequence (P48775 whole entry): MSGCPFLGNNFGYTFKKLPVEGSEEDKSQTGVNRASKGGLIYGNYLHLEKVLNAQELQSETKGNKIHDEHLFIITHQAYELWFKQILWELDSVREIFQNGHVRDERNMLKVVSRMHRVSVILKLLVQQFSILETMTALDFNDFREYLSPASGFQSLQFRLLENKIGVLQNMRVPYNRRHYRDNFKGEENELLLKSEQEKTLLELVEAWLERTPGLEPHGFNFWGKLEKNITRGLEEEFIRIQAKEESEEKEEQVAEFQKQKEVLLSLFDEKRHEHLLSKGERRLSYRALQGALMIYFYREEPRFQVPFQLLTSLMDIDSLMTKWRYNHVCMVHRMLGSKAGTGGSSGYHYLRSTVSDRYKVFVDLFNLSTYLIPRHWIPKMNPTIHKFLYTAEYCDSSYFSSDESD
T1 sequence (P14902 whole entry): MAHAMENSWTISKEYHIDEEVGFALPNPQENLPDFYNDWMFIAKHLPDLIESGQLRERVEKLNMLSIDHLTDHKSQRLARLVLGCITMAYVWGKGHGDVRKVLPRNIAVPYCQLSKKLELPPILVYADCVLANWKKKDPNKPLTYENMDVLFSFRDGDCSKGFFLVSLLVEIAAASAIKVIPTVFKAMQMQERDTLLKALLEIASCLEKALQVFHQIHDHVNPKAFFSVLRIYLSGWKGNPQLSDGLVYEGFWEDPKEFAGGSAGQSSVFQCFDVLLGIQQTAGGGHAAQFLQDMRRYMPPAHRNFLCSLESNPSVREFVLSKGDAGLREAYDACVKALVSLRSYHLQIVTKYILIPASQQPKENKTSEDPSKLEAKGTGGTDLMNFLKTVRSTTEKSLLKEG

SMILES: Fc1cccc2c1C(C1CCN(c3ccc(N4CCOCC4)cc3)CC1)n1cncc1-2 (stereo not drawn)
IC50 [1]: 1710 nM
IC50 [2]: 1030 nM
IC50 [3]: 358 nM

SMILES: Fc1cccc2c1C(C1CCN(c3nccs3)CC1)n1cncc1-2 (stereo not drawn)
IC50 [1]: 571 nM
IC50 [2]: 586 nM
IC50 [3]: 297 nM

SMILES: Fc1cccc2c1C(C1CCNCC1)n1cncc1-2 (stereo not drawn)
IC50 [2]: > 10000 nM
IC50 [3]: > 10000 nM

SMILES: Fc1cccc2c1C(C1CCN(c3ccccc3)CC1)n1cncc1-2 (stereo not drawn)
IC50 [1]: 544 nM

SMILES: Cn1cc(-c2cnc(N3CCC(C4c5c(F)cccc5-c5cncn54)CC3)nc2)cn1 (stereo not drawn)
IC50 [1]: 324 nM
IC50 [2]: 579 nM
IC50 [3]: 113 nM

SMILES: Cn1cc(-c2ccc(N3CCC([C@H]4c5c(F)cccc5-c5cncn54)CC3)cc2)cn1
fraction unbound at 4 h [4]: 0.003
Cmax [5]: 166 ng/mL
Cmax [6]: 1850 ng/mL
inhibition in vivo at 20 mg/kg [7]: 39%
inhibition in vivo at 50 mg/kg [8]: 78%
AUC at 24 h [9]: 1340 ng·h/mL
fraction unbound [10]: 0.008
bioavailability [11]: 60.3%
half-life [12]: 6.49 h
AUC at 24 h [13]: 29100 ng·h/mL
Cmax [14]: 3600 ng/mL
fraction unbound [15]: 0.004
half-life [16]: 1.22 h
TGI [17]: >90%
bioavailability [18]: 27.3%
half-life [19]: 4.55 h
bioavailability [20]: 59.6%
half-life [21]: 2.37 h
AUC at 24 h [22]: 6130 ng·h/mL
Activity [23]: 57%
half-life [24]: 2.45 h

SMILES: Fc1cccc2c1C(Cc1ccccc1)n1cncc1-2 (stereo not drawn)
IC50 [2]: 793 nM
IC50 [3]: 2730 nM

SMILES: Cn1cc(-c2cccc(N3CCC(C4c5c(F)cccc5-c5cncn54)CC3)c2)cn1 (stereo not drawn)
IC50 [2]: 639 nM

SMILES: O=C(c1ccccc1)N1CCC(C2c3c(F)cccc3-c3cncn32)CC1 (stereo not drawn)
IC50 [2]: 1270 nM
IC50 [3]: 3560 nM

Continued by falling IC50 [2], values first:

IC50 [1]: 203 nM
IC50 [2]: 376 nM
IC50 [3]: 27 nM
SMILES: Cn1ccc2ccc(N3CCC(C4c5c(F)cccc5-c5cncn54)CC3)cc21 (stereo not drawn)

IC50 [2]: 374 nM
IC50 [3]: 2740 nM
SMILES: Fc1cccc2c1C(c1ccccc1)n1cncc1-2 (stereo not drawn)

IC50 [1]: 280 nM
IC50 [2]: 353 nM
IC50 [3]: 33 nM
SMILES: Fc1cccc2c1C(C1CCN(c3ccc(-c4ccncc4)cc3)CC1)n1cncc1-2 (stereo not drawn)

IC50 [2]: 247 nM
SMILES: O[C@H](C[C@H]1c2c(F)cccc2-c2cncn21)[C@H]1CC[C@H](O)CC1 [NAVOXIMOD]

IC50 [1]: 691 nM
IC50 [2]: 226 nM
IC50 [3]: 20 nM
SMILES: Cc1cc(-c2cnn(C)c2)ccc1N1CCC(C2c3c(F)cccc3-c3cncn32)CC1 (stereo not drawn)

IC50 [1]: 440 nM
IC50 [2]: 195 nM
IC50 [3]: 19 nM
SMILES: Fc1cccc2c1C(C1CCN(c3nc4ccccc4s3)CC1)n1cncc1-2 (stereo not drawn)

IC50 [1]: 5340 nM
IC50 [2]: 189 nM
IC50 [3]: 969 nM
SMILES: Fc1cccc2c1C(C1CCOCC1)n1cncc1-2 (stereo not drawn)

IC50 [1]: 240 nM
IC50 [2]: 183 nM
IC50 [3]: 70 nM
SMILES: Fc1cccc2c1C(C1CCN(c3ccc(-c4cccnc4)cc3)CC1)n1cncc1-2 (stereo not drawn)

IC50 [1]: 121 nM
IC50 [2]: 114 nM
IC50 [3]: 14 nM
SMILES: Cc1cc(N2CCC(C3c4c(F)cccc4-c4cncn43)CC2)ccc1-c1cnn(C)c1 (stereo not drawn)

IC50 [1]: 1240 nM
IC50 [2]: 95 nM
IC50 [3]: 764 nM
SMILES: Fc1cccc2c1C(C1CCCC1)n1cncc1-2 (stereo not drawn)

IC50 [1]: 568 nM
IC50 [2]: 85 nM
IC50 [3]: 108 nM
SMILES: Fc1cccc2c1C(C1CCCCC1)n1cncc1-2 (stereo not drawn)
